# Data from ChEMBL document CHEMBL3994605, “Synthesis and biological evaluation of curcumin inspired indole analogues as tubulin polymerization inhibitors” (Eur J Med Chem, 2017).
# Structures can show the parent of a compound that is named as a salt.
# Columns and labels:
# [1] = test system: A549; assay: Antiproliferative activity against human A549 cells after 48 hrs by MTT assay; assay type: functional, cell-based; conditions: A549, 48 h
# Method in brief: (§1)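 MTT read-out. Cells were seeded at 5 × 10^3 per well in DMEM or RPMI with 10% FBS and grown 24 h at 37 °C in CO2. Compound dilutions in medium, with vehicle control, were then added for 48 h. MTT (0.5 mg/mL in medium) was given for 4 h, formazan was dissolved in DMSO, and A570 was read. IC50 was taken from concentration–response curves as mean ± SD of three experiments run in triplicate.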
# [2] = test system: HGC-27; assay: Antiproliferative activity against human HGC27 cells after 48 hrs by MTT assay; assay type: functional, cell-based; conditions: HGC-27, 48 h; method in brief: as §1
# [3] = test system: MDA-MB-231; assay: Antiproliferative activity against human MDA-MB-231 cells after 48 hrs by MTT assay; assay type: functional, cell-based; conditions: MDA-MB-231, 48 h; method in brief: as §1
# [4] = test system: PC-3; assay: Antiproliferative activity against human PC3 cells after 48 hrs by MTT assay; assay type: functional, cell-based; conditions: PC-3, 48 h; method in brief: as §1
# [5] = test system: BT-549; assay: Antiproliferative activity against human BT549 cells after 48 hrs by MTT assay; assay type: functional, cell-based; conditions: BT-549, 48 h; method in brief: as §1
# [6] = test system: HeLa; assay: Antiproliferative activity against human HeLa cells after 48 hrs by MTT assay; assay type: functional, cell-based; method in brief: as §1
# [7] = test system: 4T1; assay: Antiproliferative activity against mouse 4T1 cells after 48 hrs by MTT assay; assay type: functional, cell-based; conditions: 4T1, 48 h; method in brief: as §1
# [8] = test system: DU-145; assay: Antiproliferative activity against human DU145 cells after 48 hrs by MTT assay; assay type: functional, cell-based; conditions: DU-145, 48 h; method in brief: as §1
# [9] = test system: PC-3; assay: Potency index, ratio of curcumin IC50 to compound IC50 for human PC3 cells; assay type: functional
# [10] = test system: MDA-MB-231; assay: Potency index, ratio of curcumin IC50 to compound IC50 for human MDA-MB-231 cells; assay type: functional
# [11] = test system: DU-145; assay: Potency index, ratio of curcumin IC50 to compound IC50 for human DU145 cells; assay type: functional
# [12] = species on record: Sus scrofa; assay: Inhibition of porcine brain tubulin polymerization assessed as reduction in incorporation of fluorescent reporter at 10 uM by fluorescence based assay relative to control
# Method in brief: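 Cell-free mix contained porcine brain tubulin (2 mg/mL) in 80 mM PIPES pH 6.9 with 2.0 mM MgCl2, 0.5 mM EGTA, 1.0 mM GTP and glycerol, with or without compound. Polymerization was tracked as a time-dependent fluorescence rise from reporter incorporation (ex 360, em 440 nm), with nocodazole as positive control. Inhibition was scored versus the untreated control. For IC50, the concentration giving 50% inhibition of assembly was used.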
# [13] = test system: BT-549; assay: Potency index, ratio of curcumin IC50 to compound IC50 for human BT549 cells; assay type: functional
IC50 [1] [µM],IC50 [3] [µM],IC50 [4] [µM],IC50 [5] [µM],IC50 [6] [µM],IC50 [7] [µM],IC50 [8] [µM],inhibition [12] [%],Compound,IC50 [2] [µM],Ratio IC50 [9],Ratio IC50 [10],Ratio IC50 [11],Ratio IC50 [13]
> 50,> 50,> 50,> 50,> 50,> 50,> 50,–,COc1ccc(OC)c(/C=C/C(=O)/C=C/c2cn(Cc3ccccc3)c3ccccc23)c1,> 50,–,–,–,–
0.172,0.117,0.0276,0.0547,–,–,0.0723,–,CC[C@]1(O)C[C@H]2CN(CCc3c([nH]c4ccccc34)[C@@](C(=O)OC)(c3cc4c(cc3OC)N(C=O)[C@H]3[C@@](O)(C(=O)OC)[C@H](OC(C)=O)[C@]5(CC)C=CCN6CC[C@]43[C@@H]65)C2)C1 [VINCRISTINE SULFATE],–,–,–,–,–
30.2,15.7,5.52,4.69,6.44,21.9,13.3,39.7,COc1ccc(/C=C/C(=O)/C=C/c2c[nH]c3ccccc23)cc1OC,7.45,2.2,1,2.1,5.3
–,15.8,12.2,24.9,25.4,–,28.4,–,COc1cc(/C=C/C(=O)CC(=O)/C=C/c2ccc(O)c(OC)c2)ccc1O [CURCUMIN],–,–,–,–,–
> 50,> 50,> 50,40.6,50.1,40.8,> 50,–,COc1cc(OC)c(OC)cc1/C=C/C(=O)/C=C/c1cn(Cc2ccccc2)c2ccccc12,> 50,–,–,–,–
> 50,> 50,> 50,> 50,40.1,> 50,> 50,–,COc1cc(OC)c(/C=C/C(=O)/C=C/c2cn(Cc3cccc(F)c3)c3ccccc23)c(OC)c1,> 50,–,–,–,–
> 50,> 50,> 50,50.1,50.9,> 50,> 50,–,COc1ccc(OC)c(/C=C/C(=O)/C=C/c2cn(Cc3ccc(F)cc3)c3ccccc23)c1,> 50,–,–,–,–
> 50,> 50,> 50,> 50,40.9,> 50,> 50,–,COc1cc(OC)c(/C=C/C(=O)/C=C/c2cn(Cc3ccc(Cl)cc3)c3ccccc23)c(OC)c1,> 50,–,–,–,–
> 50,> 50,> 50,25.2,50.6,25.9,> 50,–,COc1cc(OC)c(OC)cc1/C=C/C(=O)/C=C/c1cn(Cc2ccc(C(F)(F)F)cc2)c2ccccc12,40.1,–,–,–,–
> 50,> 50,> 50,50.4,50,> 50,> 50,–,COc1ccc(/C=C/C(=O)/C=C/c2cn(Cc3ccc(Cl)cc3)c3ccccc23)cc1,> 50,–,–,–,–
> 50,> 50,> 50,50.1,50.5,> 50,> 50,–,COc1ccc(/C=C/C(=O)/C=C/c2cn(Cc3ccc(OC(F)(F)F)cc3)c3ccccc23)cc1OC,> 50,–,–,–,–
> 50,> 50,> 50,40.1,> 50,50.2,> 50,–,COc1ccc(/C=C/C(=O)/C=C/c2cn(Cc3ccccc3)c3ccccc23)cc1,> 50,–,–,–,–
50.1,> 50,> 50,25.1,30.7,25.2,> 50,–,COc1cc(OC)c(OC)cc1/C=C/C(=O)/C=C/c1cn(Cc2ccc(F)cc2)c2ccccc12,40.2,–,–,–,–
> 50,> 50,> 50,> 50,> 50,> 50,> 50,–,COc1cc(OC)c(/C=C/C(=O)/C=C/c2cn(Cc3ccc(F)cc3)c3ccccc23)c(OC)c1,50.8,–,–,–,–
> 50,> 50,> 50,> 50,> 50,> 50,> 50,–,COc1ccc(OC)c(/C=C/C(=O)/C=C/c2cn(Cc3ccc(C(F)(F)F)cc3)c3ccccc23)c1,> 50,–,–,–,–
> 50,> 50,> 50,> 50,> 50,> 50,> 50,–,O=C(/C=C/c1ccc(Cl)cc1)/C=C/c1cn(Cc2ccccc2)c2ccccc12,> 50,–,–,–,–
–,46.4,3.12,10.5,–,13.9,–,–,COc1cc(OC)c(/C=C/C(=O)/C=C/c2c[nH]c3ccccc23)c(OC)c1,–,3.9,0.3,–,2.4
> 50,> 50,> 50,30.1,> 50,40,> 50,–,COc1ccc(/C=C/C(=O)/C=C/c2cn(Cc3ccc(F)cc3)c3ccccc23)cc1OC,50.3,–,–,–,–
> 50,> 50,> 50,40.4,> 50,> 50,> 50,–,COc1ccc(/C=C/C(=O)/C=C/c2cn(Cc3cccc(F)c3)c3ccccc23)cc1,> 50,–,–,–,–
> 50,> 50,> 50,> 50,> 50,> 50,> 50,–,COc1cc(OC)c(/C=C/C(=O)/C=C/c2cn(Cc3ccc(C(F)(F)F)cc3)c3ccccc23)c(OC)c1,> 50,–,–,–,–
> 50,> 50,> 50,> 50,> 50,> 50,> 50,–,COc1ccc(/C=C/C(=O)/C=C/c2cn(Cc3ccc(C(F)(F)F)cc3)c3ccccc23)cc1,> 50,–,–,–,–
> 50,> 50,> 50,> 50,50.1,> 50,> 50,–,COc1cc(OC)c(/C=C/C(=O)/C=C/c2cn(Cc3ccccc3)c3ccccc23)c(OC)c1,> 50,–,–,–,–
> 50,50.2,> 50,30.1,25.2,40.2,> 50,–,O=C(/C=C/c1ccc(Cl)cc1)/C=C/c1c[nH]c2ccccc12,50,–,–,–,–
45.1,32,3.51,31.4,–,21.6,13.6,–,COc1ccc(/C=C/C(=O)/C=C/c2c[nH]c3ccccc23)cc1,24,–,–,–,–
> 50,> 50,> 50,> 50,> 50,> 50,> 50,–,COc1ccc(/C=C/C(=O)/C=C/c2cn(Cc3ccc(F)cc3)c3ccccc23)cc1,> 50,–,–,–,–
